Blank lines part the entries; values can stand above or below the compound they belong to. Activity calls are given as the source filed them. The rule behind the calls is not given here.
Tests used:
[1] = Inhibition of Hsp90
Procedure, shortened: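 Thermally denatured firefly luciferase refolded in rabbit reticulocyte lysate at room temperature. Run in triplicate and repeated at least twice; luminescence read with 10 s integration. IC50 is the concentration that cuts recovery of luciferase activity by 50% versus DMSO. Linearity checked by anti-luciferase Western blot over the time course.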

[2] = Inhibition of Hsp90 in cell based assay
[3] = Effect on binding of Hsp90 to HR1 relative to control
[4] = species: Oryctolagus cuniculus; test: Inhibition of Hsp90-dependent maturation and activation of heme-regulated eIF2-alpha kinase in heme-deficient rabbit reticulocyte lysate at 100 uM
[5] = Inhibition of ATPase activity of bacterial DnaK at upto 400 uM
Procedure, shortened: (§1)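 Intrinsic ATPase measured with purified chaperone (bovine Hsp70 or bacterial DnaK, 1 µM) and 1 mM ATP, 3 h at 37 °C, compound or DMSO. Malachite green-molybdate added, then quenched with 3% sodium citrate; absorbance read at 620 nm. Compound tested up to 400 µM. Result is % of solvent control, mean of triplicates.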

[6] = target: T1, Heat shock protein HSP90 (Homo sapiens, UniProt P07900+P08238); test: Inhibition of Hsp90 in human MCF7 cells assessed as induction of actin degradation after 36 hrs by Western blot analysis; format: cell-based
Procedure, shortened: (§2)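 MCF-7 cells grown in DMEM:Ham's F-12 (1:1) with nonessential amino acids, 2 mM L-glutamine, antibiotics and 10% FBS. Seeded at 1 × 10^6 per dish, attached overnight, treated with varying concentrations for 36 h at 37 °C, 5% CO2. Harvested for Western blot of client proteins. Controls were GA 500 nM and DMSO.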

[7] = target: T1, Heat shock protein HSP90; test: Inhibition of Hsp90 in human SkBr3 cells assessed as induction of Her2 degradation by ELISA; format: cell-based
Procedure, shortened: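 SkBr3 cells seeded at 3000/well, attached overnight, then treated 24 h. Washed with ice-cold PBS/1% Tween and fixed with -20 °C methanol, 10 min at 4 °C. Blocked in 5% BSA/PBST 1 h. Rabbit anti-Her2 (1:500) overnight at 4 °C, then HRP anti-rabbit (1:1000) 2 h at rt; chemiluminescence read. IC50 from three experiments in triplicate.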

[8] = species: Bos taurus; test: Inhibition of ATPase activity of bovine Hsp70 at upto 400 uM; procedure, shortened: as §1
[9] = target: T1, Heat shock protein HSP90; test: Inhibition of Hsp90 in human MCF7 cells assessed as induction of Akt degradation after 36 hrs by Western blot analysis; format: cell-based; procedure, shortened: as §2
[10] = species: Oryctolagus cuniculus; test: Inhibition of Hsp90-dependent luciferase refolding in rabbit reticulocyte at 100 uM after 20 mins
[11] = tested on: MCF7; test: Antiproliferative activity against human MCF7 cells expressing ERalpha; format: functional, cell-based
Procedure, shortened: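 MCF-7 cells (ERα-positive human breast cancer) grown in 1:1 DMEM:Ham's F-12 with nonessential amino acids, 2 mM L-glutamine, streptomycin, penicillin and 10% FBS at 37 °C, 5% CO2. Antiproliferative IC50 derived from three separate experiments, each run in triplicate.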

[12] = tested on: SK-BR-3; test: Antiproliferative activity against human SkBr3 cells ERalpha-negative and overexpressing Her2
[13] = target: T1, Heat shock protein HSP90; test: Inhibition of Hsp90 in human MCF7 cells assessed as induction of ERalpha degradation after 36 hrs by Western blot analysis; format: cell-based; procedure, shortened: as §2
[14] = target: T1, Heat shock protein HSP90; test: Inhibition of Hsp90 in human MCF7 cells assessed as induction of Raf degradation after 36 hrs by Western blot analysis; format: cell-based; procedure, shortened: as §2
[15] = target: T1, Heat shock protein HSP90; test: Inhibition of Hsp90 in human MCF7 cells assessed as induction of Her2 degradation after 36 hrs by Western blot analysis; format: cell-based
[16] = species: Oryctolagus cuniculus; test: Inhibition of Hsp90-dependent activation of heme-regulated Eif2-alpha kinase in heme-deficient rabbit reticulocyte lysate at 100 uM

Activity [1]: inactive
Structure (SMILES): COc1cc(OC)c2c(OC)c(-c3ccc4c(c3)OCO4)c(=O)oc2c1

IC50 [2]: 500 µM
Structure (SMILES): CO[C@@H]1[C@@H](OC(N)=O)[C@@H](O)[C@H](Oc2ccc3c(O)c(NC(=O)c4ccc(O)c(CC=C(C)C)c4)c(=O)oc3c2C)OC1(C)C [NOVOBIOCIN]

IC50 [1]: < 0.1 µM
Structure (SMILES): C[C@@H]1C[C@H]2O[C@@H]2C=C/C=C/C(=O)Cc2c(Cl)c(O)cc(O)c2C(=O)O1 [RADICICOL]

Activity [3]: 80%
IC50 [1]: < 0.1 µM
Structure (SMILES): COC1=C2C[C@@H](C)C[C@H](OC)[C@H](O)[C@@H](C)/C=C(\C)[C@H](OC(N)=O)[C@@H](OC)/C=C\C=C(/C)C(=O)NC(=CC1=O)C2=O (stereo in doubt) [GELDANAMYCIN]

Activity [1]: inactive
Structure (SMILES): COc1ccc(-c2c(O)c3c(OC)c4c(cc3oc2=O)OC(C)(C)C=C4)cc1

Further lines, the compound ahead of its results:

Structure (SMILES): CC1(C)C=Cc2c(cc3occ(-c4ccc5c(c4)OCO5)c(=O)c3c2O)O1
Activity [1]: inactive

Structure (SMILES): COc1cc(OC)c2c(=O)c(-c3ccc4c(c3)OCO4)coc2c1
Activity [1]: inactive

Structure (SMILES): CC(C)=CCc1c(O)cc2occ(-c3ccc4c(c3)OCO4)c(=O)c2c1O [DERRUBONE]
Activity [4]: Active
Activity [5]: inactive
Activity [6]: Active
IC50 [7]: 14 µM
Activity [8]: inactive
Activity [3]: 46%
Activity [9]: Active
Activity [10]: Active
IC50 [11]: 9 µM
IC50 [12]: 12 µM
Activity [13]: Active
Activity [14]: Active
Activity [15]: Active
Activity [16]: Active
IC50 [1]: 0.23 µM

Reference: ChEMBL document CHEMBL1141356, “Derrubone, an inhibitor of the Hsp90 protein folding machinery” (J Nat Prod, 2007)
